# From ChEMBL document CHEMBL1165926, “Synthesis and characterization of potent inhibitors of Trypanosoma cruzi dihydrofolate reductase” (Bioorg Med Chem, 2010)
# Biological target: T1, Bifunctional dihydrofolate reductase-thymidylate synthase (Trypanosoma cruzi, UniProt Q27793)
# Experiment: Inhibition of Trypanosoma cruzi DHFR by spectrophotometric assay
# Method in brief: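 Recombinant bifunctional T. cruzi DHFR-TS in 50 mM Tris-HCl pH 7.0 with DHF, 100 µM NADPH and 0.5–1.0 µg enzyme; velocity from absorbance at 340 nm over 30 s at 22.6 °C. IC50 from velocities at several inhibitor concentrations for each of three DHF concentrations, then averaged; Ki calculated from IC50. Triplicates, repeated on different days.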
# T1 sequence (Q27793 whole entry): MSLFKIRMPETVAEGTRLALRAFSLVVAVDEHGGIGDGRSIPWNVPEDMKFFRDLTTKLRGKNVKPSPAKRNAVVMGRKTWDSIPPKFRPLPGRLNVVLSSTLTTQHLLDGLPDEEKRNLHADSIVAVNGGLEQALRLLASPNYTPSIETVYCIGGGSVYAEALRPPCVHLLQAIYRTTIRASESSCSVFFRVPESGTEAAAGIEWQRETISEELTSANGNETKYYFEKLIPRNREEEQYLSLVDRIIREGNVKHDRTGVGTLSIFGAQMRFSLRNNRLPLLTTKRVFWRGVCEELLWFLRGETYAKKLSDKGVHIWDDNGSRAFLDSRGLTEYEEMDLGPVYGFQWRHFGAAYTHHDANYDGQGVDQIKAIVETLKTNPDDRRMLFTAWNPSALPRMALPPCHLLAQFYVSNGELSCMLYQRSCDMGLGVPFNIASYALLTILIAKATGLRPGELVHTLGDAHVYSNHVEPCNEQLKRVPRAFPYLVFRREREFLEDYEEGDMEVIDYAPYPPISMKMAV
SMILES,IC50 [nM],Ki [nM]
COc1ccc(NCc2ccc3nc(N)nc(N)c3c2)cc1OC,27.1,1.6
CCCN(Cc1ccc2nc(N)nc(N)c2c1)c1ccc(OC)c(OCCCCC(=O)OC)c1,422,24.9
COc1ccc(NCc2ccc3nc(N)nc(N)c3c2)cc1OCCCC(=O)O,61,3.6
COC(=O)c1ccc(COc2cc(NCc3ccc4nc(N)nc(N)c4c3)ccc2OC)cc1,57.5,3.3

# The next lines start with the values.
IC50 [nM],Ki [nM],SMILES
27,1.6,COC(=O)CCCCOc1cc(NCc2ccc3nc(N)nc(N)c3c2)ccc1OC
23.8,1.3,CCOC(=O)CCCOc1cc(NCc2ccc3nc(N)nc(N)c3c2)ccc1OC
20.2,6.6,COc1cc(NCc2ccc3nc(N)nc(N)c3c2C)cc(OC)c1OC [TRIMETREXATE]

# Biological target: T1, Bifunctional dihydrofolate reductase-thymidylate synthase
# Experiment: Inhibition of Trypanosoma cruzi DHFR by Lineweaver-Burke plot
# Method in brief: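 Recombinant bifunctional T. cruzi DHFR-TS; 50 mM Tris-HCl pH 7.0 with DHF, 100 µM NADPH and 0.5–1.0 µg enzyme; initial velocity followed at 340 nm for 30 s at 22.6 °C. Velocities taken at five DHF concentrations for each of three inhibitor concentrations; Ki read from Lineweaver–Burk plots.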
row,Ki [nM],SMILES
1,4.75,COc1ccc(NCc2ccc3nc(N)nc(N)c3c2)cc1OC
2,5.68,CCOC(=O)CCCOc1cc(NCc2ccc3nc(N)nc(N)c3c2)ccc1OC

# Biological target: T2, Dihydrofolate reductase (Homo sapiens, UniProt P00374)
# T2 sequence (P00374 whole entry): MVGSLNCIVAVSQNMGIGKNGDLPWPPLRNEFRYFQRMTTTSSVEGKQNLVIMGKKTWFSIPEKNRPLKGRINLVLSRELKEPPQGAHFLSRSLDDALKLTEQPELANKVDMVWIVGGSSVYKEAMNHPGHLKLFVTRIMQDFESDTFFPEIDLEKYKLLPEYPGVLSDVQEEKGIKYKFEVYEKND
# Experiment: Inhibition of human DHFR by spectrophotometric assay
SMILES,IC50 [nM],Ki [nM]
COc1ccc(NCc2ccc3nc(N)nc(N)c3c2)cc1OC,85.5,11.8
CCCN(Cc1ccc2nc(N)nc(N)c2c1)c1ccc(OC)c(OCCCCC(=O)OC)c1,1340,188
COc1ccc(NCc2ccc3nc(N)nc(N)c3c2)cc1OCCCC(=O)O,357,49.8
COC(=O)c1ccc(COc2cc(NCc3ccc4nc(N)nc(N)c4c3)ccc2OC)cc1,175,24.5

# Further lines, results first:
IC50 [nM],Ki [nM],SMILES
93.5,13,COC(=O)CCCCOc1cc(NCc2ccc3nc(N)nc(N)c3c2)ccc1OC
68.3,9.6,CCOC(=O)CCCOc1cc(NCc2ccc3nc(N)nc(N)c3c2)ccc1OC
